Compounds with a hit are over-represented: about 1.8% of the library has one in this group of screens.
DDE Tn6 FP inh: inhibitors of Tn6 peptide binding to fibrin DD(E), primary screen, biochemical, fluorescence polarization, human fibrin, Tn6 probe; AID 720509, 2013; inhibition, % at 8.3 µM; Fibrinogen beta chain (Homo sapiens), P02675; 0.21% of 370,000 active; Fibrin DD(E) TRITC-Tn6 fluorescence polarization displacement;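 active means inhibition above a per-campaign cutoff: mean of compounds within control limits plus 3 SD, cut at about 15% in these data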;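 further: 0% = median of all compound wells on the plate and 100% = blocking peptide control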
SIAE inh: human SIAE inhibitors, primary screen, biochemical, fluorescence polarization, FP-Rh probe, 1536-well HTS; Sialate O-acetylesterase (Homo sapiens), Q9HAT2; SIAE FP-Rh probe binding; inhibition, % at 9.66 µM; 0.69% of 370,000 active; AID 1053197, 2014;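 active means inhibition above a cutoff: mean of compounds within the control limits plus 3 SD of those, cut at about 17% in these data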;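 further: 0% = plate median of compound wells and 100% = probe without SIAE protein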
TCR CD3 inh: inhibitors of human TCR-CD3 interaction, primary screen, biochemical, fluorescence, TAMRA-labeled TCR probe | T-cell receptor (TCR) | inhibition, % at 9.4 µM | 0.37% of 360,000 active; in the data active means inhibition above about 19%;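 further: recombinant mutant TCR 2C K166C tagged with TAMRA read by polarization; 0% = receptor in buffer alone and 100% = receptor with positive control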
HTRA1 inh: HTRA1 serine protease inhibitors, primary screen, biochemical, fluorescence polarization, HTS. Q92743. recombinant HTRA1, FP-rhodamine activity-based probe. inhibition, % at 5.96 µM. 0.5% of 340,000 active. AID 504803, 2011; in the data active means inhibition above about 36%;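 further: 0% = enzyme with DMSO and 100% = wells lacking enzyme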
DDE Tn7 FP inh: inhibitors of Tn7 peptide binding to fibrin DD(E), primary screen, biochemical, fluorescence polarization, human fibrin, Tn7 probe; FP displacement of FITC-Tn7 peptide from fibrin DD(E); 0% = median of compound wells per plate; AID 720508, 2013; inhibition, % at 8.3 µM; 0.13% of 370,000 active;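 active means inhibition above the mean of compounds falling within the control limits plus 3 SD of them, cut at about 14% in these data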;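 further: 0% = plate median of compound wells and 100% = 10 µM Aha-Tn7 peptide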
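Assay system: Human fibrin DD(E) protein | Medium: Tris buffer with calcium and detergent, pH 7.8 | Reagent: 0.1 µM fluorescent Tn7 | Compound dosing: Single point at 8.3 µM | Times: 10 min preincubation, 3 h with tracer, room temperature | Detection: Fluorescence polarization of the labelled Tn7 tracer | Controls: Aha-Tn7 high control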
mABHD4 FP: ABHD4 inhibitors, primary screen, biochemical, fluorescence polarization, mouse. (Lyso)-N-acylphosphatidylethanolamine lipase (Mus musculus), Q8VD66. purified mABHD4, FP-Rh probe fluorescence polarization. inhibition, % at 8.92 µM. 0.54% of 370,000 active. AID 720543, 2013;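 active means inhibition exceeding the mean over every tested compound plus 3 SD, cut at about 30% in these data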;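 further: 0% = plate median of compound wells and 100% = S159A mutant with DMSO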
Target sequence (Q8VD66 whole entry, looked up): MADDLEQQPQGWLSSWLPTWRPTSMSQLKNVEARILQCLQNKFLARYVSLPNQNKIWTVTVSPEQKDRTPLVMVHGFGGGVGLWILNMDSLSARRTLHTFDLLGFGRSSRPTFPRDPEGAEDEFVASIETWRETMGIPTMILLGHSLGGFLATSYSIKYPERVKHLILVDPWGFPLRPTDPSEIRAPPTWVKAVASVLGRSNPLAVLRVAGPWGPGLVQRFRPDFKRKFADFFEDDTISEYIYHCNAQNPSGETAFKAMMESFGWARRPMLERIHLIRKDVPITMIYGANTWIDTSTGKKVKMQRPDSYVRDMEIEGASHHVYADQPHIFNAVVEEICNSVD
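system = mouse ABHD4 enzyme, wild type | medium = HEPES pH 7.0, NaCl, Pluronic buffer | also added = FP-Rh probe | incubation = Enzyme–compound pre-incubation 45 min, then probe 60 min, both 25 °C | technique = fluorescence polarization, excitation 525 nm, emission 598 nm, BODIPY TMR filters | controls = S159A mutant high control, sample median low control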
HTRA1 inh conf: HTRA1 protease inhibitors, retest, confirmation, biochemical, fluorescence polarization. recombinant HTRA1, FP-rhodamine activity-based probe. inhibition, % at 5.96 µM. shares compounds with HTRA1 inh. 66% of 1,600 active;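 active means mean inhibition over three repeats above a set limit taken from the earlier primary screen, cut at about 37% in these data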;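 further: 0% = HTRA1 with DMSO and 100% = wells lacking HTRA1; inhibitors block probe binding so polarization drops and inhibition rises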
Numbers without * were called inactive; · = no result shown.

SMILES	DDE Tn6 FP inh	SIAE inh	TCR CD3 inh	HTRA1 inh	DDE Tn7 FP inh	mABHD4 FP	HTRA1 inh conf
O=C(Nc1ccc(F)c(Cl)c1)C1Cc2c(-c3ccc(Cl)cc3)ccnc2O1 (stereo not drawn)	6.2	-52.2	-9.4	·	7.9	-18.0	·
CC(C)C1Nc2ccc(S(N)(=O)=O)cc2C2C=CCC21 (stereo not drawn)	3.3	9.2	0.0	12.8	7.1	12.3	·
CCOC(=O)/C(=N\Nc1ccc(OC)cc1)c1csc(Nc2ccccc2)n1	-7.5	15.3	4.8	42.9*	-9.3	12.6	27.7
CCCC(=O)NC(c1ccc(C)cc1)c1ccc2cccnc2c1O (stereo not drawn)	·	·	·	45.4*	·	·	58.4*
CCC(C)Nc1ccc(NC(C)CC)cc1 (stereo not drawn)	·	·	·	66.9*	·	·	75.5*
O=C(CCN1C(=O)/C(=C/c2ccccc2Cl)SC1=S)NNC(=O)c1cccnc1	-2.1	-8.2	5.0	1.5	-2.2	-8.5	·
CCOC(=O)C(C)/C(C)=N/NC(=O)c1cc2ccccc2cc1O (stereo not drawn)	0.2	14.4	0.9	42.7*	1.1	17.8	28.4
COC(=O)C1CN(CCc2ccccc2)CCS(=O)(=O)N1Cc1ccccc1 (stereo not drawn)	-1.4	2.8	·	·	-2.1	2.8	·
CCOc1ccc(/C=C/C(=O)c2cc(Br)ccc(=O)c2O)cc1	-5.6	16.1	9.8	51.0*	-0.5	22.6	44.0*
O=C(Cn1nnc(N2CCCCC2)n1)NN=Cc1ccccc1O	1.8	1.3	-5.2	·	2.5	-6.7	·
C/C(=N\NC(=O)c1cc2ccccc2cc1O)c1ccc2c(c1)OCO2	-0.9	-10.2	0.9	41.8*	0.3	13.3	6.7
COc1cccc(Nc2ccc(C(=O)O)cc2N)c1	1.8	-1.8	0.9	14.8	3.6	21.9	·
C[C@H](O)[C@@H]1CN2CCc3ccc(N4CCOCC4)cc3[C@@H]2C[C@@H]1N(C)C(=O)c1cccc(Cl)c1	1.5	6.9	·	·	-3.3	2.5	·
COc1ccc(C(=O)NNC2=Nc3cccc4cccc2c34)cc1	-4.8	0.7	-2.2	11.0	3.7	24.1	·
CCCCC(=O)NC(c1ccc(Cl)cc1)c1ccc2cccnc2c1O (stereo not drawn)	2.3	13.4	-3.5	40.3*	-1.9	13.9	44.0*
COc1ccc(-c2cc3ccccc3n2CC(O)Cn2nc(C)cc2C)cc1 (stereo not drawn)	2.5	12.8	2.8	38.0*	10.8	-7.6	-11.3
CCOC(=O)C1CCCN(C2=C(NS(=O)(=O)c3ccc(Br)cc3)C(=O)c3ccccc3C2=O)C1 (stereo not drawn)	-9.0	13.3	3.1	45.7*	1.7	25.2	62.5*
O=C(Nc1ccc2ccccc2c1)C1CC2CCC1C2 (stereo not drawn)	-4.6	-0.4	·	·	4.5	-16.7	·
Cc1ccc(N=Cc2ccc[nH]2)c(O)c1	4.0	-4.2	-12.0	44.1*	-1.4	7.9	21.2
COc1cc(N=Nc2ccc(Br)cc2)cc(C=O)c1O	-2.4	-7.8	12.2	46.1*	-13.3	11.8	56.1*
N#Cc1ccc(OCCCN2CCC(C(O)(c3ccccc3)c3ccccc3)CC2)cc1	-1.6	-3.9	0.9	·	-2.9	8.0	·
CN(C)C1CCN(Cc2cc(COCc3ccccc3)c3cccnc3c2O)C1 (stereo not drawn)	·	·	·	53.7*	·	·	76.2*
